{
  "source": "ChEMBL document CHEMBL1833876",
  "about": "(J Med Chem, 2011)",
  "key": {"[1]": {"tested_on": "Mus musculus", "assay": "Toxicity in human IGROV1 cells expressing human RFC, FRalpha and PCFT xenografted SCID mouse assessed as weight loss at 25 mg/kg, iv administered on days 3, 7, 11, 15, and 19 postimplantation measured on day 27 post last treatment", "assay_type": "organism-based, IGROV-1", "design": "dose 25 mg/kg, route intravenous", "conditions": "in vivo", "method_in_brief": "(§1)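 Female ICR SCID mice (10 weeks old) were fed a folate-deficient or folate-replete diet from 24 days before implant. IGROV1 tumor fragments (30–60 mg) were implanted bilaterally s.c. by trocar, and mice were randomized. Dosing was i.v. on a Q4dx5 schedule (days 3, 7, 11, 15, 19). Mice were weighed daily to track weight-loss nadir and recovery.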"}, "[2]": {"tested_on": "R2", "assay": "Antiproliferative activity against chinese hamster R2 cells expressing human PCFT assessed as growth inhibition in the presence of 60 uM adenosine", "assay_type": "functional, cell-based", "conditions": "Cricetulus griseus", "method_in_brief": "(§2)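 R2/hPCFT4 cells were grown in folate-free RPMI with 25 nM leucovorin and 10% dFBS and exposed to antifolate for up to 96 h. Rescue co-incubations used thymidine (10 µM), adenosine (60 µM) and AICA (320 µM), alone or combined. Viability was read by CellTiter-blue.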"}, "[3]": {"tested_on": "Mus musculus", "assay": "Toxicity in human IGROV1 cells expressing human RFC, FRalpha and PCFT xenografted SCID mouse assessed as mortality at 25 to 40 mg/kg, iv administered on days 3, 7, […], […], and […] postimplantation", "assay_type": "organism-based, IGROV-1", "conditions": "in vivo"}, "[4]": {"tested_on": "R2", "assay": "Antiproliferative activity against chinese hamster R2 cells expressing human PCFT assessed as inhibition of colony formation after 10 to 14 days", "assay_type": "functional, cell-based, Cricetulus griseus"}, "[5]": {"tested_on": "IGROV-1", "assay": "Antitumor activity against human IGROV1 cells expressing human RFC, FRalpha and PCFT xenografted in SCID mouse assessed as tumor growth inhibition at 25 mg/kg, iv administered on days 3, 7, […], […], and […] postimplantation", "assay_type": "functional"}, "[6]": {"tested_on": "IGROV-1", "assay": "Antiproliferative activity against human IGROV1 cells expressing human RFC, FRalpha and PCFT assessed as reduction of viable cells after 96 hrs in the presence of 200 nM folic acid", "assay_type": "functional, cell-based", "conditions": "IGROV-1, 96 h", "method_in_brief": "(§3)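 Same 96 h CellTiter-blue proliferation set-up in folate-free RPMI/10% dFBS with 2 nM leucovorin. Run in parallel incubations that included 200 nM folic acid alongside the antifolate, to establish FR-dependent uptake.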"}, "[7]": {"tested_on": "Mus musculus", "assay": "Toxicity in human IGROV1 cells expressing human RFC, FRalpha and PCFT xenografted SCID mouse assessed as weight loss at 25 mg/kg, iv administered on days 3, 7, 11, 15, and 19 postimplantation measured on day 13", "assay_type": "organism-based, IGROV-1", "design": "dose 25 mg/kg, route intravenous", "conditions": "in vivo", "method_in_brief": "(§4)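 Female ICR SCID mice, 10 weeks old, on a folate-deficient diet from 24 days before implant. Bilateral subcutaneous IGROV1 tumour fragments (30–60 mg, by trocar); mice pooled, then randomised. IV dosing on days 3, 7, 11, 15 and 19. Mice weighed daily; tumours measured by caliper 2–3 times weekly; mice sacrificed at 1500 mg tumour burden. Weight-loss nadir and recovery recorded.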"}, "[8]": {"tested_on": "R2", "assay": "Decrease in intracellular ATP concentration in chinese hamster R2 cells expressing human PCFT at 1 uM after 24 hrs by HPLC relative to control at pH 6.8", "assay_type": "functional, Cricetulus griseus", "design": "scale not given: the % may be the effect or the level left", "method_in_brief": "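R2/hPCFT4 CHO cells seeded in folate-free RPMI 1640 with 10% dialysed FBS and 25 nM leucovorin (pH 7.2). After 24 h, switched to the same medium buffered to pH 6.8 with 25 mM PIPES/25 mM HEPES. Drug at 1 µM, or vehicle (0.5% DMSO or H2O), for 24 h. Nucleotides extracted; ATP quantified by HPLC against vehicle control.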"}, "[9]": {"tested_on": "R2", "assay": "Antiproliferative activity against chinese hamster R2 cells assessed as reduction of viable cells after 96 hrs", "conditions": "Cricetulus griseus, R2, 96 h"}, "[10]": {"assay": "Antiproliferative activity against chinese hamster R2(VC) cells assessed as reduction of viable cells after 96 hrs", "conditions": "Cricetulus griseus"}, "[11]": {"tested_on": "KB", "assay": "Antiproliferative activity against human KB cells expressing human RFC, FRalpha and PCFT assessed as reduction of viable cells after 96 hrs in the presence of 200 nM folic acid", "assay_type": "functional, cell-based", "method_in_brief": "as §3"}, "[12]": {"assay": "Antiproliferative activity against chinese hamster RT16 cells expressing human FRalpha assessed as reduction of viable cells after 96 hrs in the presence of 200 nM folic acid", "assay_type": "functional, cell-based", "conditions": "Cricetulus griseus, RT16, 96 h", "method_in_brief": "as §3"}, "[13]": {"tested_on": "Mus musculus", "assay": "Toxicity in human IGROV1 cells expressing human RFC, FRalpha and PCFT xenografted SCID mouse assessed as weight loss at 40 mg/kg, iv administered on days 3, 7, 11, 15, and 19 postimplantation measured on day 21", "assay_type": "organism-based, IGROV-1", "design": "dose 40 mg/kg, route intravenous", "conditions": "in vivo", "method_in_brief": "as §4"}, "[14]": {"biological_target": "T1, Proton-coupled folate transporter (Homo sapiens) (UniProt Q96NT5)", "T1 sequence (whole entry)": "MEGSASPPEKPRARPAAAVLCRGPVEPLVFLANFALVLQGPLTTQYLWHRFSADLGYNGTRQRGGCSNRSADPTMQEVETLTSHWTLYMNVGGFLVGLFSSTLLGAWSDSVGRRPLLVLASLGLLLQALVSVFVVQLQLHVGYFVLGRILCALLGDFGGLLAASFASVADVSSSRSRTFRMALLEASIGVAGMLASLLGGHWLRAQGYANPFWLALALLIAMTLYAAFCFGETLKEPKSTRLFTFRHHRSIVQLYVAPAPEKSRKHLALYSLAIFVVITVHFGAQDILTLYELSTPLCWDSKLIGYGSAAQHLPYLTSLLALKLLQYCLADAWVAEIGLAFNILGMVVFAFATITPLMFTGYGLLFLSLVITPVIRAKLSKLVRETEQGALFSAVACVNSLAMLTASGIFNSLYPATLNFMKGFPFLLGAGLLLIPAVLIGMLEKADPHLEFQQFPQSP", "assay": "Inhibition of human PCFT-mediated [3H]MTX uptake expressed in chinese hamster R2 cells at pH 6.8 […] relative to PMX", "assay_type": "cell-based", "conditions": "concentration not given here"}, "[15]": {"tested_on": "R2", "assay": "Antiproliferative activity against chinese hamster R2 cells expressing human PCFT assessed as growth inhibition in the presence of 320 uM AICA", "assay_type": "functional, cell-based", "conditions": "Cricetulus griseus", "method_in_brief": "as §2"}, "[16]": {"tested_on": "IGROV-1", "assay": "Antitumor activity against human IGROV1 cells expressing human RFC, FRalpha and PCFT xenografted in standard folate diet fed SCID mouse assessed as tumor growth inhibition at 25 to 40 mg/kg, iv administered on days 3, 7, […], […], and […] postimplantation", "assay_type": "functional", "conditions": "dose mg/kg 25-40"}, "[17]": {"assay": "Inhibition of GARFTase in chinese hamster R2 cells expressing human PCFT assessed as incorporation of [14C]glycine into [14C]formyl GAR in the presence of 4 uM azaserine", "assay_type": "cell-based, Cricetulus griseus"}, "[18]": {"tested_on": "IGROV-1", "assay": "Antitumor activity against human IGROV1 cells expressing human RFC, FRalpha and PCFT xenografted in SCID mouse assessed as tumor growth inhibition at 40 mg/kg, iv administered on days 3, 7, […], […], and […] postimplantation", "assay_type": "functional"}, "[19]": {"tested_on": "Mus musculus", "assay": "Toxicity in human IGROV1 cells expressing human RFC, FRalpha and PCFT xenografted SCID mouse assessed as weight loss at 40 mg/kg, iv administered on days 3, 7, 11, 15, and 19 postimplantation measured on day 10 post last treatment", "conditions": "in vivo"}, "[20]": {"assay": "Antiproliferative activity against chinese hamster PC43-10 expressing human RFC assessed as reduction of viable cells after 96 hrs", "assay_type": "functional", "conditions": "Cricetulus griseus, PC43-10, 96 h"}, "[21]": {"tested_on": "IGROV-1", "assay": "Antiproliferative activity against human IGROV1 cells expressing human RFC, FRalpha and PCFT assessed as reduction of viable cells after 96 hrs", "assay_type": "functional, cell-based", "conditions": "IGROV-1, 96 h"}, "[22]": {"biological_target": "T1, Proton-coupled folate transporter (Homo sapiens)", "assay": "Inhibition of human PCFT-mediated [3H]MTX uptake expressed in chinese hamster R2 cells at pH 5.5 by dixon plot analysis relative to PMX", "assay_type": "cell-based", "conditions": "concentration not given here"}, "[23]": {"tested_on": "KB", "assay": "Antiproliferative activity against human KB cells expressing human RFC, FRalpha and PCFT assessed as reduction of viable cells after 96 hrs", "assay_type": "functional, cell-based"}, "[24]": {"tested_on": "Mus musculus", "assay": "Toxicity in human IGROV1 cells expressing human RFC, FRalpha and PCFT xenografted SCID mouse assessed as reversible weight loss at 25 to 40 mg/kg, iv administered on days 3, 7, 11, 15, and 19 postimplantation", "assay_type": "organism-based, IGROV-1", "design": "dose 25-40 mg/kg, route intravenous", "conditions": "in vivo", "method_in_brief": "as §4"}, "[25]": {"tested_on": "Mus musculus", "assay": "Toxicity in human IGROV1 cells expressing human RFC, FRalpha and PCFT xenografted SCID mouse assessed as weight loss at 25 mg/kg, iv administered on days 3, 7, 11, 15, and 19 postimplantation measured on day 8 post last treatment", "assay_type": "organism-based, IGROV-1", "design": "dose 25 mg/kg, route intravenous", "conditions": "in vivo", "method_in_brief": "as §1"}},
  "note": "Calls of active or inactive are those of the source. The calls are words filed in the database; no cut-off is given here.",
  "data": [
    {"smiles": "Nc1nc2[nH]c(CCCc3ccc(C(=O)N[C@@H](CCC(=O)O)C(=O)O)s3)cc2c(=O)[nH]1", "values": [
      {"measurement": "Activity", "setting": "[1]", "result": "Non-toxic"},
      {"measurement": "Activity", "setting": "[2]", "result": "inactive"},
      {"measurement": "Activity", "setting": "[3]", "result": "Non-toxic"},
      {"measurement": "IC50", "setting": "[4]", "result": 0.0014, "unit": "µM"},
      {"measurement": "T/C", "setting": "[5]", "result": 16, "unit": "%"},
      {"measurement": "IC50", "setting": "[6]", "result": "> 1", "unit": "µM"},
      {"measurement": "Activity", "setting": "[7]", "result": 6.3, "unit": "%"},
      {"measurement": "Activity", "setting": "[8]", "result": 90, "unit": "%"},
      {"measurement": "IC50", "setting": "[9]", "result": 0.274, "unit": "µM"},
      {"measurement": "IC50", "setting": "[10]", "result": 0.288, "unit": "µM"},
      {"measurement": "IC50", "setting": "[11]", "result": "> 1", "unit": "µM"},
      {"measurement": "IC50", "setting": "[12]", "result": "> 1", "unit": "µM"},
      {"measurement": "Activity", "setting": "[13]", "result": 9.4, "unit": "%"},
      {"measurement": "inhibition", "setting": "[14]", "result": 18, "unit": "%"},
      {"measurement": "Activity", "setting": "[15]", "result": "inactive"},
      {"measurement": "T/C", "setting": "[16]", "result": 67, "unit": "%"},
      {"measurement": "IC50", "setting": "[17]", "result": 0.00069, "unit": "µM"},
      {"measurement": "T/C", "setting": "[18]", "result": 14, "unit": "%"},
      {"measurement": "Activity", "setting": "[19]", "result": "Non-toxic"},
      {"measurement": "IC50", "setting": "[20]", "result": 0.101, "unit": "µM"},
      {"measurement": "IC50", "setting": "[21]", "result": 0.00055, "unit": "µM"},
      {"measurement": "inhibition", "setting": "[22]", "result": 35, "unit": "%"},
      {"measurement": "IC50", "setting": "[23]", "result": 0.00026, "unit": "µM"},
      {"measurement": "Activity", "setting": "[24]", "result": 2.7, "unit": "%"},
      {"measurement": "Activity", "setting": "[25]", "result": "Non-toxic"}
    ]}
  ]
}
